Sampled rows, rich in hits. Any-hit rate of the full collection: about 1.8%.
NR1D1 modulator: modulators of human Rev-erb alpha DNA binding; P20393; Rev-erbα–FITC-DNA binding, fluorescence polarization, 90 min; activity, % at 10 µM; 370,000 tested, 0.79% active;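 active = activity above about 14%, limit read from the data; passing the limit was not always enough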
PG9 Ab binder: PG9 antibody binding by small molecule; 360,000 tested, 0.43% active; inhibition, % at 6.7 µM; AID 624416; TR-FRET gp120-PG9 antibody binding; in the data active = inhibition above about 8.5%
Rin1 Abl inh: human Rin1-Abl interaction inhibition; P00519+Q13671; TR-FRET Rin1/Abl binding, biochemical; inhibition, % at 7.35 µM; 360,000 tested, 0.4% active; AID 588664; in the data active = inhibition above about 5%, passing the limit was not always enough
Tb MetRS inh: blocks T. brucei methionyl-tRNA synthetase activity; purified T. brucei MetRS, ATP depletion, Kinase-Glo luminescence; inhibition, % at 11.9 µM; 360,000 tested, 0.4% active;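 active = inhibition above a per-plate cutoff of the control wells' mean inhibition plus 3 SD, cut at about 5.5% in these data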
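Material: T. brucei methionyl-tRNA synthetase, purified; reagent: substrates ATP, L-methionine and bulk Escherichia coli tRNA; dosing: 11.9 µM single point; timing: 15 min plus 2 h at 25 °C; detection: luminescence of leftover ATP; evaluation: % inhibition; control set: DMSO-only wells as low control; replicates: singlicate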
Rev-erbA confirm: Rev-erb alpha (human) modulation, hit confirmation | 3,000 tested, 61% active | shares compounds with NR1D1 modulator | Rev-erb alpha FITC-DNA binding, fluorescence polarization, 90 min | activation, % at 25 µM;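 active = activation at or above a set limit, or at least 3 SD above the negative control mean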
RORg counter: RORgamma DNA-binding activity, dose-response counter-screen | IC50, µM | shares compounds with NR1D1 modulator | AID 1259320 | purified RORgamma protein-FITC-DNA binding, fluorescence polarization | 910 tested, 8% active;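 active = Compounds whose fitted half-maximal concentration for disrupting protein-DNA binding is below 10 micromolar; the record names Rev-erb in its text, so the target is in doubt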
Numbers stand for hits; n = inactive; x = not tested or not shown.

SMILES	NR1D1 modulator	PG9 Ab binder	Rin1 Abl inh	Tb MetRS inh	Rev-erbA confirm	others
Cc1ccc(C(=O)Nc2cccc(C(F)(F)F)c2)cc1NC(=O)c1nccn1C	20.2	n	n	n	22.7	RORg counter=n
Cc1ccc2c(CC(=O)OCc3cc(=O)n4c(n3)sc3ccccc34)coc2c1	n	n	n	n	x
O=C(CSc1nnc(-c2cccs2)n1-c1ccccc1)Nc1ccccc1	112	54	n	n	92
CNC(=O)C[C@H]1CC[C@H]2[C@@H](COc3ccc(NC(=O)Nc4ccccc4)cc3C(=O)N2C)O1	27.7	x	x	x	14.0
Cc1cc(C(=O)NN)c2cc(Br)ccc2n1	n	n	n	n	x
O=c1c2ccccc2[nH]c(=S)n1Cc1ccccc1	18.9	n	n	n	n
CCn1cc(/C=C/c2cc[n+](C)cc2)c2ccccc21	178.8	n	n	n	160.5	RORg counter=n
Cn1c(SCC(=O)Nc2cccc(Br)c2)nnc1-c1cc2ccccc2o1	41.8	n	n	n	60.2
COC(=O)COc1ccc2cc(-c3ccc(OC)cc3)c(=O)oc2c1	25	n	n	n	n
Cc1nn(CCc2nn[nH]n2)c2nc(C(F)(F)F)cc(C(F)(F)F)c12	n	n	n	n	x
CCOc1ccc(N2C(=O)CC(N(CCc3ccccc3)C(=O)/C=C/C(=O)O)C2=O)cc1 (configuration not stated)	n	n	n	n	x
Cc1ccc(NC(=O)C2=CC=CN3CCS(=O)(=O)N=C23)cc1	n	n	n	n	x
CCCCCCCCCC(=O)OC1(c2ccc(Cl)cc2)CCN(CCCC(=O)c2ccc(F)cc2)CC1	n	x	x	x	x
Cc1nnsc1-c1onc(C)c1C(=O)Nc1cc(Cl)cc(Cl)c1	24.8	n	n	n	n
CCN(CC)C(=O)Cn1c(C)c(/C=C/c2cc[n+](C)cc2)c2ccccc21	157.8	n	n	n	138.5	RORg counter=n
O=C(Nc1ccc(F)cc1)c1sc2cc(C(F)(F)F)cnc2c1-c1cccs1	49	n	n	n	21
O=C(NC(Cc1cn(Cc2ccccc2)cn1)C(=O)O)OCC1c2ccccc2-c2ccccc21 (configuration not stated)	x	x	n	n	x
N#Cc1cc(C#N)c(SCC(=O)NCC2CCCO2)nc1N (configuration not stated)	n	n	n	n	x
Cc1ccc2nc(-c3ccc(NC(=S)NC(=O)CC(C)C)cc3)sc2c1	21.6	n	n	n	n
O=C(CSc1nnc(-c2ccncc2)n1-c1ccc(Cl)cc1)c1ccc(Cl)c(Cl)c1	31.1	x	x	x	30.8	RORg counter=n
CCN(CC)c1ccc(/C=C(/C#N)C(=O)NCc2ccccc2)o1	25	n	n	n	n
O=c1[nH]c(/C=C\c2cccc(O)c2)nc(O)c1[N+](=O)[O-]	n	n	n	n	x
CCCc1cc2c(=O)c(-c3nc4ccccc4s3)c(COCC(=O)O)oc2cc1O	30	n	n	n	n
COc1ccc(CCn2c(-c3ccccc3)nc3c(c(=O)c4ccccc4n3C)c2=O)cc1	n	n	x	x	x
O=C(c1cccc(S(=O)(=O)NCc2ccc3c(c2)OCO3)c1)N1CCCC1	n	n	n	n	x
SMILES	NR1D1 modulator	PG9 Ab binder	Rin1 Abl inh	Tb MetRS inh	Rev-erbA confirm	others
COc1ccccc1C(=O)N1CCN(c2nc3cc(C)cc(C)c3cc2C#N)CC1	n	n	n	n	x
CCN(CC)c1ccc(-c2c(C#N)c(N)nc(OC)c2C#N)cc1	178	n	n	n	137	RORg counter=n
CC(C)CNC(=O)CCCSc1nc2ccccc2[nH]1	n	n	n	n	x
CCCNC(=O)C[C@H]1CC[C@H]2[C@@H](COc3ccc(NC(=O)Nc4ccc(C#N)cc4)cc3C(=O)N2C)O1	35.6	x	x	x	18.8
C=CCn1c(SCC(=O)Nc2cc(C)on2)nc2sc(C)c(C)c2c1=O	53.7	n	n	n	53.5	RORg counter=n
COc1ccc(N(Cc2cc3cccc(C)c3[nH]c2=O)S(=O)(=O)c2ccc(Cl)cc2)cc1	20.6	n	n	n	n
O=c1c2ccccc2[nH]c(=S)n1CCc1ccccc1	n	n	n	n	x
CCOc1ccc(CCNC(=O)CCOc2cc(C)ccc2C)cc1OCC	n	n	n	n	x
O=C(Nc1ccncc1)c1sc2ccccc2c1Cl	n	n	n	n	x
O=C(CSc1nc2ccccc2c(=O)n1-c1ccc(F)cc1)Nc1ccc(Cl)c(S(=O)(=O)N2CCOCC2)c1	63.0	n	n	n	33.2	RORg counter=n
O=C1c2cccc3cccc(c23)N1Cc1cccc(F)c1	n	n	n	n	x
O=c1c2ccccc2n2c(-c3ccc(F)cc3)nnc2n1Cc1ccccc1	24	n	n	n	35	RORg counter=n
O=C1[C@@H](Oc2ccccc2)[C@@H](c2ccncc2)N1c1ccccc1	n	n	n	n	x
O=C(Nc1cc(Cl)cc(Cl)c1)Nc1cnccn1	12.4	n	n	n	n
Cn1c(SCC(=O)Nc2nc3ccccc3s2)nnc1-c1ccccc1	n	n	n	n	x
COc1cc(NC(=O)c2cc(-c3ccccc3)on2)cc(OC)c1OC	n	n	n	n	x
CC(C)(C)NC(=S)NNC(=O)[C@H]1C[C@@H]1c1ccccc1	n	n	n	n	x
COC(=O)Cn1c(=NC(=O)CCS(=O)(=O)c2ccccc2)sc2c(OC)ccc(OC)c21	82.3	n	n	n	39.2	RORg counter=n
CC(=O)c1cccc(NC(=O)c2csc(-n3nc(C)cc3C(F)(F)F)n2)c1	77.7	n	n	n	70.0	RORg counter=n
CC1(C)NC(=O)N(CC(=O)OCC(=O)Nc2c(Br)cc([N+](=O)[O-])cc2Br)C1=O	n	n	n	n	x
Cn1c(SCC(=O)NCC2CCCO2)ncc(C(=O)Nc2ccc(Cl)cc2)c1=O (configuration not stated)	24.0	n	n	n	n
Cc1cc(NC(=O)CSc2nc3c(cc2C#N)CCCC3)no1	35	n	n	n	26
COC(=O)C(Cc1cnc(Cl)s1)(C(=O)OC)c1ccc([N+](=O)[O-])cc1[N+](=O)[O-]	n	n	n	n	x
Cc1cc(OC(C)C(=O)NCc2ccccn2)c2c(C)c(Cc3ccccc3)c(=O)oc2c1 (configuration not stated)	86	n	n	n	142	RORg counter=n
Cc1nc2ccc(C(=O)N3CCC(O)(Cc4ccccc4)CC3)cn2c1N(C)C(=O)CCc1ccccc1	n	n	n	n	x
CCOC(=O)c1sc(NC(=O)CN2C(=O)NC3(CCCCCCC3)C2=O)c(C(=O)OCC)c1C	28	n	n	n	n
CCN(CC)C(=O)c1ncn2c1C(=O)N(C)CC2	n	n	n	n	x
Cn1cc(C(=O)NCc2cccs2)c(=O)c2cc(S(=O)(=O)N3CCCC3)ccc21	28.1	n	n	n	24.6
O=C1c2ccc(-c3ccc(Cl)c(C(F)(F)F)c3)cc2S(=O)(=O)c2cccc(C(=O)N3CCN(c4ccc(Cl)cn4)CC3)c21	n	n	n	n	x

Screening data as filed in PubChem BioAssay.
